We go through six compounds from ChEMBL document CHEMBL1122609, “N-allyl analogues of phencyclidine: chemical synthesis and pharmacological properties” (J Med Chem, 1984).

Data set [1] deals with Mus musculus. Briefly: Lethal dose (LD50) determined by the Litchfield and Wilcoxon method was reported. The class given is functional. The method in brief:
(§1)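 Male HAP ICR Swiss mice, 25-35 g, in groups of six, given ip doses. Deaths counted at 24 h after injection. LD50 estimated by Litchfield–Wilcoxon probit analysis, as for ED50.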

Data set [2] can be described thus: Ratio of half life (protection) to the control was reported at a concentration 8*10e-6 M. The format is ADME. In a few lines:
(§2)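 Horse-serum BChE (3 units/mg), Ellman method: 0.025 unit with acetylthiocholine 1.87 × 10^-3 M in 0.1 M phosphate buffer pH 7.4 at 25 °C, absorbance at 412 nm followed over time. Enzyme preincubated 3 min with test compound. DFP 2.5 × 10^-8 M then added. Aliquots assayed for residual activity at various times. Pseudo-first-order constant used to obtain k2 = ln(A0/At)/([I]t).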

In data set [3] the target is Muscarinic acetylcholine receptor. Briefly: Dissociation constant towards Muscarinic acetylcholine receptor was determined by using [3H]4NMPB as radioligand. The class given is protein assay. In a few lines: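 Competition binding with [3H]-4NMPB in the S1 supernatant of mouse-brain homogenate, with and without test compound at various concentrations. Nonspecific binding determined and subtracted. KD calculated from the difference in binding.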

The subject of data set [4] is Mus musculus. Briefly: Percent failing the test was reported at dose 13.2 umol/kg (experiment 1). The class given is functional.
Data set [5] can be described thus: Ratio of failed to the tested was reported at dose 13.2 umol/kg (experiment 1); out of 6. The format is functional. The method in brief: (§3)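 Male HAP ICR Swiss mice (20-30 g) pre-screened on the mouse platform test. PCP was given ip in 0.9% NaCl (0.01 mL/g). The platform was rotated 180° within 10 s, and mice were scored over 60 s for falling off, failing to reach the top, or reaching the top. Testing was at 5-120 min post-injection. The read-out was the number failing out of the number tested.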

Data set [6] is described as follows: Ratio of failed to the tested was reported at dose 9.60 umol/kg (experiment 2); out of 6. The format is functional.
Data set [7] has as its system Mus musculus. Briefly: Percent failing the test was reported at dose 9.60 umol/kg (experiment 1). The format is functional.
Data set [8] is filed under the species Mus musculus. Briefly: Relative potency was determined using mouse platform test of Coughenour et al. The class given is functional. In a few lines:
(§4)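 Male HAP ICR Swiss mice, 25-30 g, pre-screened for passing. Dosing ip in 0.9% NaCl as a solution or fine suspension, 0.01 mL/g, 4-6 doses, six mice per dose, repeated on 2-4 more days. Platform rotated 180° at 5-120 min. Falling, or failing to climb within 60 s, scored.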

Data set [9] can be described thus: Ratio of half life (protection) to the control was reported at a concentration 3*10e-6 M. The class given is ADME. The method in brief: (§5)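 Horse serum BChE (0.5 unit/mL) was incubated 3 min with the compound, then DFP was added at 2.5 × 10^-8 M, 25 °C. Residual activity was measured in aliquots over time by the Ellman method: acetylthiocholine 1.87 × 10^-3 M, 0.1 M phosphate pH 7.4, absorbance at 412 nm. Inactivation was fitted as pseudo-first-order.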

Data set [10] can be described thus: Ratio of half life (protection) to the control was reported at a concentration 2*10e-6M. The class given is ADME. In a few lines: as §5
The species entered for data set [11] is Mus musculus. Briefly: Effective dose for the degree of motor incoordination in untrained mice. The format is functional. In a few lines:
as §4

Data set [12] is described as follows: Ratio of half life (protection) to the control was reported at a concentration 4*10e-6 M. The format is ADME. The method in brief:
as §2

The species entered for data set [13] is Mus musculus. Put plainly: Compound was evaluated for acute toxicity relative to PCP. The format is organism-based. As to conditions: in vivo.
A short description of data set [14]: Ratio of half life (protection) to the control was reported at a concentration 0 M. The class given is ADME. In a few lines: as §2
Data set [15] in a line: Ratio of failed to the tested was reported at dose 26.0 umol/kg (experiment 1); out of 6. The class given is functional. The method in brief: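 Male HAP ICR Swiss mice (20-30 g), six per group, pre-screened on the platform test. An N-allyl analogue in 0.9% NaCl was given ip, and PCP ip followed 5 min later. The platform was rotated 180° within 10 s, and mice were scored over 60 s for falling off or reaching the top. Testing was at 5-120 min post-injection. The read-out was the number failing out of the number tested.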

The nature of data set [16]: Ratio of half life (protection) to the control was reported at a concentration 4*10e-7 M. The class given is ADME. In a few lines: as §2
For data set [17], the system named is Mus musculus. Briefly: Percent failing the test was reported at dose 9.60 umol/kg (experiment 2). The class given is functional.
Data set [18] in a line: Ratio of failed to the tested was reported at dose 29.0 umol/kg (experiment 2); out of 6. The class given is functional.
Data set [19] in a line: Ratio of half life (protection) to the control was reported at a concentration 9*10e-7 M. The class given is ADME. In a few lines: as §2
For data set [20], the species on record is Mus musculus. Briefly: Compound was evaluated for acute toxicity relative to compound PCP. The class given is organism-based. As to conditions: in vivo.
The nature of data set [21]: Ratio of failed to the tested was reported at dose 9.60 umol/kg (experiment 2); out of 24. The format is functional. The method in brief: as §3
Data set [22] concerns Mus musculus. Put plainly: Compound was evaluated for lethal dose (LD50) by the Litchfield and Wilcoxon method. The class given is functional. The method in brief: as §1
The nature of data set [23]: Ratio of failed to the tested was reported at dose 19.0 umol/kg (experiment 2); out of 6. The class given is functional.
Data set [24] is described as follows: Ratio of half life (protection) to the control was reported at a concentration 4*10e-5 M. The format is ADME. The method in brief:
as §2

Data set [25] is filed under the species Mus musculus. Put plainly: Acute toxicity relative to PCP was reported. As to conditions: in vivo. The class given is organism-based.
Data set [26] in a line: Ratio of failed to the tested was reported at dose 16.0 umol/kg (experiment 1); out of 6. The class given is functional.
A short description of data set [27]: Ratio of failed to the tested was reported at dose 15.2 umol/kg (experiment 2); out of 12. The format is functional.
Data set [28] is described as follows: Ratio of failed to the tested was reported at dose 12.4 umol/kg (experiment 1); out of 12. The class given is functional.

As for `C=CCNC1(c2ccccc2)CCCCC1`, the median lethal dose (LD50) with Mus musculus [1] was determined as 344 µmol/kg. Also, the Ratio was found to be 2.35 in [2]; 6 in [5]; 5 in data set [6]; 1.71 in data set [9]; 1.22 in [10]; 2.61 in data set [12]. The Ratio in data set [14] is listed as 1. This compound yielded a Kd in data set [3] of 70 µM. Further, the Activity is 100% with Mus musculus [4] and 83% with Mus musculus [7]. For the same compound, the Relative potency in the data set filed under Mus musculus [8] is listed as 0.55. Besides, in the data set filed under Mus musculus [11], the 50% effect level (ED50) was put at a dose of 20.4 µmol/kg. The compound further came in with an Acute toxicity in the data set listed under Mus musculus [13] of 0.75.
For `C=CCN(CC=C)C1(c2ccccc2)CCCCC1`, the Ratio amounted to 6 in data set [15]; 1.18 in data set [16]; 6 in data set [18]; 5.89 in [12]; 1 in [14]; 2.12 in [19]. Further, the Kd in [3] worked out at 25 µM. For the same compound, the Activity in the data set with Mus musculus [4] and with Mus musculus [17] was 100% throughout. This compound also displayed a Relative potency in the data set listed under Mus musculus [8] of 0.27. Also, the ED50 in the data set filed under Mus musculus [11] was 35.6 µmol/kg.
Regarding `c1ccc(C2(N3CCCCC3)CCCCC2)cc1` [PHENCYCLIDINE], the Ratio is 1.73 in [2]; 1.26 in data set [16]; 2 in data set [5]; 11 in [21]; 4.48 in [12]; 1 in data set [14]. This compound also gave a Kd in [3] of 9.1 µM. Further, the figures for the Activity in the data set on Mus musculus [4] and in the data set with Mus musculus [17] were 33.3% and 45.8%, respectively. Further, in the data set listed under Mus musculus [8], the Relative potency was determined as 1. For the same compound, in the data set listed under Mus musculus [20], the Acute toxicity came out at 1. In addition, in the data set filed under Mus musculus [11], the median effective dose (ED50) stood at 9.6 µmol/kg. Moreover, in the data set with Mus musculus [22], the 50% lethal dose (LD50) was 258 µmol/kg.
For `C=CCN(C)C1(c2ccccc2)CCCCC1`, the Ratio in [23] was found to be 6; in [2], 2.21; in data set [24], 7.76; in data set [26] it was 6; in [12] it was 2.15; in data set [14], 1. In the data set on Mus musculus [1], the LD50 was 516 µmol/kg. In addition, the dissociation constant (Kd) in data set [3] amounted to 15 µM. The Activity with Mus musculus [4] and in the data set with Mus musculus [17] was 100% in each case. Besides, the Acute toxicity in the data set filed under Mus musculus [25] turned out to be 0.5. In the data set filed under Mus musculus [8], the Relative potency is reported as 0.41. In addition, it took a dose of 27.2 µmol/kg to reach the 50% effect level in the data set filed under Mus musculus [11] (ED50).
With `CCNC1(c2ccccc2)CCCCC1` [ETICYCLIDINE], the Ratio in data set [2] was found to be 2.52; in data set [16], 0.95; in [12], 2.6; in data set [14] it was 1.
Consider `C=CCN(CC)C1(c2ccccc2)CCCCC1`, for which the 50% lethal dose (LD50) in the data set with Mus musculus [1] is 441 µmol/kg. The Ratio in data set [2] amounted to 1.71; in data set [27] it was 10; in data set [16], 1.33; in [28] it was 10; in data set [12], 5.11; in [14] it was 1. For the same compound, the dissociation constant Kd in data set [3] was 14 µM. The Activity in the data set with Mus musculus [4] and in the data set with Mus musculus [17] was 83% each time. In addition, the Acute toxicity in the data set listed under Mus musculus [25] was found to be 0.59. This compound also came in with a Relative potency in the data set filed under Mus musculus [8] of 0.42. In the data set listed under Mus musculus [11], the 50% effect level (ED50) was put at a dose of 22.6 µmol/kg.

By LD50 is commonly meant the dose at which mortality reaches 50%. A low value points to a more toxic substance. The term Kd denotes the concentration at which binding is half-saturated. Low readings indicate higher affinity, high ones lower affinity. The term ED50 denotes the dose at which the effect has come halfway, by size or by number of responders. High values mean a need for a large dose, low ones an effect at a small dose.
